# Data: ChEMBL document CHEMBL3758117, “Discovery of indeno[1,2-b]quinoxaline derivatives as potential anticancer agents” (Eur J Med Chem, 2016)
# Activity calls are given as the source filed them. The rule behind the calls is not given here.
# Tests used:
# [1] = Cell cycle arrest in human HuH7 cells assessed as accumulation at S phase at 10 uM for 24 hrs by propidium iodide staining based flow cytometry (reference value: 11.4 +/- 2.4%); type: functional; conditions: Huh-7
# [2] = biological target: Proto-oncogene tyrosine-protein kinase Src (Homo sapiens) (UniProt P12931); experiment: Inhibition of Src phosphorylation in human HuH7 cells at 1 to 10 uM after 24 hrs by immunoblot analysis; type: cell-based; conditions: Huh-7
# Proto-oncogene tyrosine-protein kinase Src (Homo sapiens), sequence (P12931 2-536 limits assumed): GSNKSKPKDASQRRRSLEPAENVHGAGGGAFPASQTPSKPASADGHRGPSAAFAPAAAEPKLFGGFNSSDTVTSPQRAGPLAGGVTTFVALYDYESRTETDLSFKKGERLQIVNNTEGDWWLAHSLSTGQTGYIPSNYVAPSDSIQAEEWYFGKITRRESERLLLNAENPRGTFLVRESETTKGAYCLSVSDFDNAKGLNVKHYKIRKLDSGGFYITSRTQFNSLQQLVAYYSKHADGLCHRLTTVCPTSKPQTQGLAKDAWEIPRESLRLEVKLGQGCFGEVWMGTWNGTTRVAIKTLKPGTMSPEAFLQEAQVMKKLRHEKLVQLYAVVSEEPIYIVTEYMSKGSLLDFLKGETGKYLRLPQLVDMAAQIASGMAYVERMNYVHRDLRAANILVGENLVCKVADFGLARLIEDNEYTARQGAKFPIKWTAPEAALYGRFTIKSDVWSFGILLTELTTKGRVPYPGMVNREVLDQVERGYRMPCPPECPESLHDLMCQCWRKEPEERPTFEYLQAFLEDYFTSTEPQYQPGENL
# Summary of the method: (§1)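 Huh-7 cells were treated with DMSO or compound at 1, 5 and 10 μM for 24 h. Cells were lysed in NP-40 buffer with protease and phosphatase inhibitors, and protein was measured by Bradford. Lysate protein was resolved by SDS-PAGE and transferred to PVDF. Membranes were blocked in 5% milk, probed with primary antibodies for 2 h and secondary antibodies for 30 min, and detected by ECL, with β-actin as loading control.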
# [3] = Induction of apoptosis in human HuH7 cells assessed as upregulation of Bax expression at 1 to 10 uM after 24 hrs by Western blot analysis; type: functional, cell-based; conditions: Huh-7; summary of the method: as §1
# [4] = system: Huh-7; experiment: Induction of apoptosis in human HuH7 cells assessed as downregulation of Bcl-2 expression at 1 to 10 uM after 24 hrs by Western blot analysis; type: functional, cell-based; summary of the method: as §1
# [5] = system: Huh-7; experiment: Induction of apoptosis in human HuH7 cells assessed as downregulation of PARP expression at 1 to 10 uM after 24 hrs by Western blot analysis; type: functional, cell-based; summary of the method: as §1
# [6] = Cell cycle arrest in human HuH7 cells assessed as accumulation at G2/M phase at 1 uM for 24 hrs by propidium iodide staining based flow cytometry (reference value: 25.2 +/- 3.5%); type: functional; conditions: Huh-7
# [7] = Downregulation of cyclin B1 expression in human HuH7 cells at 1 to 10 uM after 24 hrs by immunoblot analysis; type: functional, cell-based; conditions: Huh-7; summary of the method: as §1
# [8] = system: MDA-MB-231; experiment: Antiproliferative activity against human MDA-MB-231 cells after 72 hrs by XTT assay; type: functional, cell-based; conditions: MDA-MB-231, 72 h
# Summary of the method: (§2)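 Cells kept as monolayers in DMEM with 10% FBS, penicillin, streptomycin and amphotericin at 37°C, 5% CO2. Seeded at 5 x 10³ cells/well and exposed to compound for 72 h in medium with 10% FBS. XTT plus electron-coupling reagent added, 4 h at 37°C, absorbance read at 492 nm. Percent of control growth uses mean absorbance (n = 3). The 50% value is taken from the linear portion of the curve.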
# [9] = biological target: RAC-alpha serine/threonine-protein kinase (Homo sapiens) (UniProt P31749); experiment: Inhibition of AKT1 phosphorylation in human HuH7 cells at 1 to 10 uM after 24 hrs by immunoblot analysis; type: cell-based; conditions: Huh-7; summary of the method: as §1
# RAC-alpha serine/threonine-protein kinase (Homo sapiens), sequence (P31749 whole entry): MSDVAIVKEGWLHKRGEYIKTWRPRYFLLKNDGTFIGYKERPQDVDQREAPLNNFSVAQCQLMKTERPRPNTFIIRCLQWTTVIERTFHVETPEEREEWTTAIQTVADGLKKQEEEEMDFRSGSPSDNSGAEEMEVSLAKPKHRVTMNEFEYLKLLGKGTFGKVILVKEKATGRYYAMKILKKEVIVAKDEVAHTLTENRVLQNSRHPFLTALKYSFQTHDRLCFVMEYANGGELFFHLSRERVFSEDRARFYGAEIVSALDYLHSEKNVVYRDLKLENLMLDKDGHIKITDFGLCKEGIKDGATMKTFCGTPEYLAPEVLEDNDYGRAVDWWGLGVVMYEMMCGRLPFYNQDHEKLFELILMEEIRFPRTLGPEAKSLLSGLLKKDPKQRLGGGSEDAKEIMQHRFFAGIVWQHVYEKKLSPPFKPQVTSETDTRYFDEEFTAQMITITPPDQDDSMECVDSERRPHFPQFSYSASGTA
# [10] = Cell cycle arrest in human HuH7 cells assessed as accumulation at G2/M phase at 5 uM for 24 hrs by propidium iodide staining based flow cytometry (reference value: 25.2 +/- 3.5%); type: functional; conditions: Huh-7
# [11] = Downregulation of cyclin D1 expression in human HuH7 cells at 1 to 10 uM after 24 hrs by immunoblot analysis; type: functional, cell-based; conditions: Huh-7; summary of the method: as §1
# [12] = biological target: DNA topoisomerase 2-alpha (Homo sapiens) (UniProt P11388); experiment: Inhibition of human DNA topoisomerase 2-mediated relaxation of supercoiled pBR322 DNA at 100 uM after 30 mins by ethidium bromide staining based agarose gel electrophoresis
# DNA topoisomerase 2-alpha (Homo sapiens), sequence (P11388 whole entry): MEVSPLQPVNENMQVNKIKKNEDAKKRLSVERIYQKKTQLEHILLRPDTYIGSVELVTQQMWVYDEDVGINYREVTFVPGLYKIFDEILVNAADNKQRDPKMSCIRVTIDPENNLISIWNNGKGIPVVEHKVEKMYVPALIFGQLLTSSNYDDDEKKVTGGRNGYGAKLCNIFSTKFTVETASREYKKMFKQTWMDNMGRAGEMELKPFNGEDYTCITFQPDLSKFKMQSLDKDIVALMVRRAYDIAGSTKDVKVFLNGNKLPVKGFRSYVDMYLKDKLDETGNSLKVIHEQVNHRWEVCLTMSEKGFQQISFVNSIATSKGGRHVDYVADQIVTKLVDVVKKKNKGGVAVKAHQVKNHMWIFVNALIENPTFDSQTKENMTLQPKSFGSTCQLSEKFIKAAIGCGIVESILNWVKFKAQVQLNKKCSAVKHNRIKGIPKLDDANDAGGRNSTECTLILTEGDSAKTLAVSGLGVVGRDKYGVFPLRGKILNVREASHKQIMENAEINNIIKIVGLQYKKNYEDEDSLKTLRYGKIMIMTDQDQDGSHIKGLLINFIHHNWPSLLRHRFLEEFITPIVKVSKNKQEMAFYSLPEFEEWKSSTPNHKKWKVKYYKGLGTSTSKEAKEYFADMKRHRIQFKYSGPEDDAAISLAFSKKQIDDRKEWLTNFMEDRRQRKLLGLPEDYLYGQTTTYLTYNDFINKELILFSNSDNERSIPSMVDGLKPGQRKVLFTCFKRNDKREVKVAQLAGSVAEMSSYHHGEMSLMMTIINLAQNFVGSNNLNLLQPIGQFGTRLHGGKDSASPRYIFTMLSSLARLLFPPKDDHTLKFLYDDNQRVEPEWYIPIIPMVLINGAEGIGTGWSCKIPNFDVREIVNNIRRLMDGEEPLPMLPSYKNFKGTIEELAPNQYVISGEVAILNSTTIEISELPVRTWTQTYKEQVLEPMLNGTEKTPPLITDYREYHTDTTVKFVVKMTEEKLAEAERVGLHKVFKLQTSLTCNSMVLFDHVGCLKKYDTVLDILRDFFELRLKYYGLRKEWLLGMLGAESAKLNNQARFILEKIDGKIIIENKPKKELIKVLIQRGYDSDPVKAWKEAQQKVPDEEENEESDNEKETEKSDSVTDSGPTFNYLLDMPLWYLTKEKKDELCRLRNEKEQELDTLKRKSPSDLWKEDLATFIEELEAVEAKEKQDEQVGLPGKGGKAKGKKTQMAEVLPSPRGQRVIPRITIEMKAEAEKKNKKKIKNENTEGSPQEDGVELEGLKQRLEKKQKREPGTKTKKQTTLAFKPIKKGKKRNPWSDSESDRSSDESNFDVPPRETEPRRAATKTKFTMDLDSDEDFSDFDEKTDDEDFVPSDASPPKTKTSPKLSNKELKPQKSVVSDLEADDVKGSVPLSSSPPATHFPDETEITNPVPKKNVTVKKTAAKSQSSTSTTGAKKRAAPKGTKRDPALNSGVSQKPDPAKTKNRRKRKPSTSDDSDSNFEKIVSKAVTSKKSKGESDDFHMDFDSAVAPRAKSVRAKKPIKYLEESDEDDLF
# Summary of the method: (§3)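 Human topo I or topo II (2 units) was reacted with 0.2 μg supercoiled pBR322 in 20 μl Tris-HCl pH 7.5 containing KCl, DTT, EDTA, MgCl2 and BSA, with DMSO held at 0.5%, for 30 min at 37°C. The reaction was stopped with SDS. Samples were run on 1% agarose in Tris-acetate/EDTA at 1.5 V/cm for 2-3 h and stained with ethidium bromide. Relaxation was quantified by densitometry of the supercoiled band area.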
# [13] = system: Escherichia coli; experiment: Binding affinity to Escherichia coli negative supercoiled pBR322 DNA at 10 uM after 12 hrs by ethidium bromide staining based agarose gel electrophoresis
# Summary of the method: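 Negatively supercoiled pBR322 (400 ng) in TE buffer pH 8.0 was incubated with compound at 10 μM for 12 h at room temperature. Loading buffer with sarkosyl was added. Samples were run on 1% agarose at 6 V/cm for 2.5 h in TAE pH 8.5, stained with ethidium bromide and photographed under UV.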
# [14] = biological target: T1, DNA topoisomerase 1 (Homo sapiens) (UniProt P11387); experiment: Inhibition of human DNA topoisomerase 1-mediated relaxation of supercoiled pBR322 DNA at 100 uM after 30 mins by ethidium bromide staining based agarose gel electrophoresis; summary of the method: as §3
# T1 sequence (whole entry): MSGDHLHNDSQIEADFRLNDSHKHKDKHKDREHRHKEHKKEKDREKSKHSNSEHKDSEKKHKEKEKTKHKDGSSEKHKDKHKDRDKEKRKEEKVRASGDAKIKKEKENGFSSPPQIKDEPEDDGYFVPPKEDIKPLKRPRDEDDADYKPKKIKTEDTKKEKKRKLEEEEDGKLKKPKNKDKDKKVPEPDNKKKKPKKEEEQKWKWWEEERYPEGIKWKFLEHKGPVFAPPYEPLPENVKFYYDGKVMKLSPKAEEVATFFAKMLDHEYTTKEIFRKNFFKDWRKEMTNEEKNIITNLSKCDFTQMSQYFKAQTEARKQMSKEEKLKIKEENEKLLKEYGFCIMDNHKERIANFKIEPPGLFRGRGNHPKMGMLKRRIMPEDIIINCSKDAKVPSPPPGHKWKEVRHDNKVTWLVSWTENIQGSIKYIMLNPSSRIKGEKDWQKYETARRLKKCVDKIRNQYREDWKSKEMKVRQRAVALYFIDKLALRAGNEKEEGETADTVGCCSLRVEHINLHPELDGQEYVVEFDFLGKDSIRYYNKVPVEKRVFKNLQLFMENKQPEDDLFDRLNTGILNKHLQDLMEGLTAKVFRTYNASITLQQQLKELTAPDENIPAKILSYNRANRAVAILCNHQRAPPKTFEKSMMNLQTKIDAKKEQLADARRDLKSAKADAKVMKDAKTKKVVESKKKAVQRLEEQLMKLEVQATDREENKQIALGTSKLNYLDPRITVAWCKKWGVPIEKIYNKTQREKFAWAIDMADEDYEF
# [15] = Cell cycle arrest in human HuH7 cells assessed as accumulation at subG1 phase at 1 uM for 24 hrs by propidium iodide staining based flow cytometry (reference value: 1.3 +/- 0.7%); type: functional; conditions: Huh-7
# [16] = Cell cycle arrest in human HuH7 cells assessed as accumulation at sub G1 phase at 5 uM for 24 hrs by propidium iodide staining based flow cytometry (reference value: 1.3 +/- 0.7%); type: functional; conditions: Huh-7
# [17] = system: MRC5; experiment: Antiproliferative activity against human MRC5 cells after 72 hrs by XTT assay; type: cell-based; conditions: MRC5, 72 h; summary of the method: as §2
# [18] = biological target: RAC-beta serine/threonine-protein kinase (Homo sapiens) (UniProt P31751); experiment: Inhibition of AKT2 phosphorylation in human HuH7 cells at 1 to 10 uM after 24 hrs by immunoblot analysis; type: cell-based; conditions: Huh-7; summary of the method: as §1
# RAC-beta serine/threonine-protein kinase (Homo sapiens), sequence (P31751 whole entry): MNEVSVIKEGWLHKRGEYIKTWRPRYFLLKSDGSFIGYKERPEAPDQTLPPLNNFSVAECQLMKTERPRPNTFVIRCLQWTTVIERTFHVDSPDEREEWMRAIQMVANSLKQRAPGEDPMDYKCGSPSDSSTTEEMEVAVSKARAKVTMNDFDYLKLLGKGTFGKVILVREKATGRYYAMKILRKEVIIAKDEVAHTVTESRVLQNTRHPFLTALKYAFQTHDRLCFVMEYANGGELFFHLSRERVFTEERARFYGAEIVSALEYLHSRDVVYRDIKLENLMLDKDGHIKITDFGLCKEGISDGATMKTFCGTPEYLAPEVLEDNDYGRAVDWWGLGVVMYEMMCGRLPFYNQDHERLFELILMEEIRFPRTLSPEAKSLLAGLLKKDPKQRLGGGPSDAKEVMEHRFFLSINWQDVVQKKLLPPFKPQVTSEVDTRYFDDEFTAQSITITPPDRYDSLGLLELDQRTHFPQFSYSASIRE
compound,measurement,setting,value
CN(C)CCCNC(=O)c1cccc2nc3c(nc12)-c1ccccc1/C3=N\OCCCN(C)C.Cl,Activity,[1],38.4%
same,inhibition,[2],Active
same,Activity,[3],Dose-dependent effect
same,Activity,[4],Dose-dependent effect
same,Activity,[5],Dose-dependent effect
same,Activity,[6],19.3%
same,Activity,[7],Active
same,IC50,[8],0.87 µM
same,inhibition,[9],Active
same,Activity,[10],22.9%
same,Activity,[11],Active
same,inhibition call (active/not active),[12],Active
same,Activity,[13],Active
same,topoisomerase 1 inhibition (active/inactive),[14],Active
same,Activity,[15],3.8%
same,Activity,[16],11.5%
same,IC50,[17],31.5 µM
same,inhibition,[18],Active
